In ChEMBL document CHEMBL4118021, “Studies of TAK1-centered polypharmacology with novel covalent TAK1 inhibitors” (Bioorg Med Chem, 2017):

Key:
Assay type in all cases: cell-based
[1] = target: T1, Calcium/calmodulin-dependent protein kinase type IV (Homo sapiens) (UniProt Q16566); experiment: Inhibition of CaMK4 in human SKCO1 cells at 1 uM after 4 hrs using biotin labeled DLKPENLLYATPAPDAPLK probe by mass-spectrometric analysis relative to control
T1 sequence (whole entry): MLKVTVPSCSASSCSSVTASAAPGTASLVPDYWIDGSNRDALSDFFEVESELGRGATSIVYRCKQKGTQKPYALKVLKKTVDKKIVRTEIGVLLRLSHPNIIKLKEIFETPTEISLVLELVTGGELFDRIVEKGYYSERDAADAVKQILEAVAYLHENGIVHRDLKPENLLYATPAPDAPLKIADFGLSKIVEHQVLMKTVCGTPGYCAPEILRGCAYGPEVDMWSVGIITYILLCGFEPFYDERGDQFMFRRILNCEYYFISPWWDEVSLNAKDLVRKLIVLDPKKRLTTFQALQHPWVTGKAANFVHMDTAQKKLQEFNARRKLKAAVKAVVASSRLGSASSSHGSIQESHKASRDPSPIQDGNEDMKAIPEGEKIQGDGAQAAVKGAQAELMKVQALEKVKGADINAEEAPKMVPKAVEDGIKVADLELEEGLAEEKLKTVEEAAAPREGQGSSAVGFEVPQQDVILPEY

[2] = target: Serine/threonine-protein kinase 10 (Homo sapiens) (UniProt O94804); experiment: Inhibition of LOK in human SKCO1 cells at 1 uM after 4 hrs using biotin labeled DLKAGNVLMTLEGDIR probe by mass-spectrometric analysis relative to control
[3] = target: 5'-AMP-activated protein kinase catalytic subunit alpha-2 (Homo sapiens) (UniProt P54646); experiment: Inhibition of AMPKa2 in human SKCO1 cells at 1 uM after 4 hrs using biotin labeled DLKPENVLLDAHMNAK probe by mass-spectrometric analysis relative to control
How it was run: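 Live SK-CO-1 cells were treated 4 h with compound at 1 μM or DMSO, then lysed. Lysates were labeled with a lysine-reactive ATP/ADP-biotin probe and analysed by mass spectrometry. Percent inhibition is the loss of probe-dependent recovery of the kinase peptide relative to DMSO.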

[4] = target: Ribosomal protein S6 kinase (Homo sapiens) (UniProt P51812+Q9UBS0+O75676+Q15349+O75582+P23443+Q9UK32+Q15418); experiment: Inhibition of p70S6K in human SKCO1 cells at 1 uM after 4 hrs using biotin labeled DLKPENIMLNHQGHVK probe by mass-spectrometric analysis relative to control
How it was run: (§1)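 Live SK-CO-1 cells exposed to compound at 1 μM or DMSO for 4 h (KiNativ). Lysates then labeled with lysine-reactive ATP/ADP-biotin probe, and probe-labeled kinase peptides quantified by mass spectrometry. Percent inhibition of probe-dependent recovery calculated relative to DMSO-treated cells.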

[5] = target: T2, Dual specificity mitogen-activated protein kinase kinase 7 (Homo sapiens) (UniProt O14733); experiment: Inhibition of MAP2K7 in human SKCO1 cells at 1 uM after 4 hrs using biotin labeled DVKPSNILLDER probe by mass-spectrometric analysis relative to control
T2 sequence (whole entry): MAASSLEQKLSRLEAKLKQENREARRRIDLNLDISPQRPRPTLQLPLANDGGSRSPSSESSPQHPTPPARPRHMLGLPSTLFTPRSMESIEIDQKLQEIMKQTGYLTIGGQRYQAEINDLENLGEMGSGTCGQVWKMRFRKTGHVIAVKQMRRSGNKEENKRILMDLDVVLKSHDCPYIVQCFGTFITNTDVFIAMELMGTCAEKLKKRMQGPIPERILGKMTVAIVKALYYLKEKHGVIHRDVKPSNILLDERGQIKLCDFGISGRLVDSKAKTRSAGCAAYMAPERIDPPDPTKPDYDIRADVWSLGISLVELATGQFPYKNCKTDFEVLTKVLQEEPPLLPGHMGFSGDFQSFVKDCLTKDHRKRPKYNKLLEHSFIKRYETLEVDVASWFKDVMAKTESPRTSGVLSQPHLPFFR

[6] = target: MAP/microtubule affinity-regulating kinase 3 (Homo sapiens) (UniProt P27448); experiment: Inhibition of MARK3 in human SKCO1 cells at 1 uM after 4 hrs using biotin labeled DLKAENLLLDADMNIK probe by mass-spectrometric analysis relative to control
[7] = target: Microtubule-associated serine/threonine-protein kinase 3 (Homo sapiens) (UniProt O60307); experiment: Inhibition of MAST3 in human SKCO1 cells at 1 uM after 4 hrs using biotin labeled DLKPDNLLITSLGHIK probe by mass-spectrometric analysis relative to control
[8] = target: Serine/threonine-protein kinase PAK 2 (Homo sapiens) (UniProt Q13177); experiment: Inhibition of PAK2 in human SKCO1 cells at 1 uM after 4 hrs using biotin labeled IGQGASGTVFTATDVALGQEVAIKQINLQK probe by mass-spectrometric analysis relative to control; how it was run: as §1
[9] = target: T3, Non-receptor tyrosine-protein kinase TNK1 (Homo sapiens) (UniProt Q13470); experiment: Inhibition of TNK1 in human SKCO1 cells at 1 uM after 4 hrs using biotin labeled SVPVAVKSLR probe by mass-spectrometric analysis relative to control; how it was run: as §1
T3 sequence (whole entry): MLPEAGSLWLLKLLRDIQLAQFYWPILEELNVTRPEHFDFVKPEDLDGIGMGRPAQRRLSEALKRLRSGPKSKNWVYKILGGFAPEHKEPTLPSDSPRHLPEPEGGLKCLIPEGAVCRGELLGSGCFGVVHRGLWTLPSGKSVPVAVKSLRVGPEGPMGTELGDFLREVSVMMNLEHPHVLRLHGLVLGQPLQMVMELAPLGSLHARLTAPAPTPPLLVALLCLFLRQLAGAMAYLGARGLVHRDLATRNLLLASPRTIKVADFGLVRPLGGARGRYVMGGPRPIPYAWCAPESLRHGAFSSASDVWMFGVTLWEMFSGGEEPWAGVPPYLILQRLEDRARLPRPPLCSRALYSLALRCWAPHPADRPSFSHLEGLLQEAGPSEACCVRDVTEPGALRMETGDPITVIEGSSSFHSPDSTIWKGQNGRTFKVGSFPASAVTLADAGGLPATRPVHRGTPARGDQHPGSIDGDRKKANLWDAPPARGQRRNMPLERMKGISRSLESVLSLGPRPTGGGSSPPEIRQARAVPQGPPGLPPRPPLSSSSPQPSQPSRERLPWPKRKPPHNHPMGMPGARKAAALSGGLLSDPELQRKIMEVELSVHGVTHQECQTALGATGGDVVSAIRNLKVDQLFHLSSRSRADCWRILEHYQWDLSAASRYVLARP

[10] = target: Serine/threonine-protein kinase tousled-like 2 (Homo sapiens) (UniProt Q86UE8); experiment: Inhibition of TLK2 in human SKCO1 cells at 1 uM after 4 hrs using biotin labeled YLNEIKPPIIHYDLKPGNILLVNGTACEIK probe by mass-spectrometric analysis relative to control; how it was run: as §1
Sequence of Serine/threonine-protein kinase tousled-like 2 (Homo sapiens) (Q86UE8 whole entry, looked up): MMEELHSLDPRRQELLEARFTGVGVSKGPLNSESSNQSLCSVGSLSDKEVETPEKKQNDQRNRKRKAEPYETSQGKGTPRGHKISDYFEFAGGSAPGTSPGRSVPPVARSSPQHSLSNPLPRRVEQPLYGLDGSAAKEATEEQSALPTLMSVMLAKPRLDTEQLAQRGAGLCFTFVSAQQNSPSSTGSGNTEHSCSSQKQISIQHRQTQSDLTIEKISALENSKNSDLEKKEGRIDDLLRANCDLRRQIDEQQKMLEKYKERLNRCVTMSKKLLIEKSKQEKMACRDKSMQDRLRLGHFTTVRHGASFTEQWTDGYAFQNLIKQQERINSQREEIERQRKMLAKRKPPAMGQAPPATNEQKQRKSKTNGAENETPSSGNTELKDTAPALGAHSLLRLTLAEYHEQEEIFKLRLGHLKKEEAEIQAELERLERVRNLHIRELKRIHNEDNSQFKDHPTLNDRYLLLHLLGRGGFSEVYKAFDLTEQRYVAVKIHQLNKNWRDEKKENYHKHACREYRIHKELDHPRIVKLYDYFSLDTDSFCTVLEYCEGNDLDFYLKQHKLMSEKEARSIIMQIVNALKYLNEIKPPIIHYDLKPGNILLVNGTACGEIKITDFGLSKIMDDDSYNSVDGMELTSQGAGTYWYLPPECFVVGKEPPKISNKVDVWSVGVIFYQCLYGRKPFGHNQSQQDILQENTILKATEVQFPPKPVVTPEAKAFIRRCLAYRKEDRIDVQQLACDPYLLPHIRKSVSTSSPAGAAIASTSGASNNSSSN

Sequence of 5'-AMP-activated protein kinase catalytic subunit alpha-2 (Homo sapiens) (P54646 whole entry, looked up): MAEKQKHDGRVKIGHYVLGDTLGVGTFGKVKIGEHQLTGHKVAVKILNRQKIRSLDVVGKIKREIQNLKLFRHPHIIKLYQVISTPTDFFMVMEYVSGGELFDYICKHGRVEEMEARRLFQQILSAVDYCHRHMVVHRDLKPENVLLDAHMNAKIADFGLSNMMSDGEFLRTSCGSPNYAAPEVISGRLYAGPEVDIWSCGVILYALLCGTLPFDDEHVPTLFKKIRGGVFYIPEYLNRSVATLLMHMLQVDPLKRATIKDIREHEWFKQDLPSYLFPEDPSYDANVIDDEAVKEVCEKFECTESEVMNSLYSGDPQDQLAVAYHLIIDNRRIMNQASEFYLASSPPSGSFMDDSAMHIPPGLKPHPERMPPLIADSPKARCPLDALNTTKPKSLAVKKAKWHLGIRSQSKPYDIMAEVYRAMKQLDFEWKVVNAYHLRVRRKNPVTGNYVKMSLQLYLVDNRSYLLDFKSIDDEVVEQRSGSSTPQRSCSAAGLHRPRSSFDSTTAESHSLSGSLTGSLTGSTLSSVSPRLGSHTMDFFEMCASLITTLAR
Sequence of Serine/threonine-protein kinase PAK 2 (Homo sapiens) (Q13177 whole entry): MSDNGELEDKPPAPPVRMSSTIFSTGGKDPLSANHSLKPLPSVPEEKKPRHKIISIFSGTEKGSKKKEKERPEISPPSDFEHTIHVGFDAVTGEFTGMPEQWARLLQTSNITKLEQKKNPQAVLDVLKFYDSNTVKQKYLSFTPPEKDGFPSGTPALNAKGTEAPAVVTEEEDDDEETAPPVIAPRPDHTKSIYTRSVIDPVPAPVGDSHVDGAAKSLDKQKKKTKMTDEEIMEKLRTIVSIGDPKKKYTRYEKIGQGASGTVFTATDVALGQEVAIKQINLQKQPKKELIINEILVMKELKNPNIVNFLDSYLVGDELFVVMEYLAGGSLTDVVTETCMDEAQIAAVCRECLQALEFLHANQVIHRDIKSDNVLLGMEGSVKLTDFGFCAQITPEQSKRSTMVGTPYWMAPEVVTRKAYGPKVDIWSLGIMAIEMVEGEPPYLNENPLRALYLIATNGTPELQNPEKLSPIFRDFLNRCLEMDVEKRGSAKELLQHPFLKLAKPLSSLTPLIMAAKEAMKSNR
Sequence of MAP/microtubule affinity-regulating kinase 3 (Homo sapiens) (P27448 whole entry, looked up): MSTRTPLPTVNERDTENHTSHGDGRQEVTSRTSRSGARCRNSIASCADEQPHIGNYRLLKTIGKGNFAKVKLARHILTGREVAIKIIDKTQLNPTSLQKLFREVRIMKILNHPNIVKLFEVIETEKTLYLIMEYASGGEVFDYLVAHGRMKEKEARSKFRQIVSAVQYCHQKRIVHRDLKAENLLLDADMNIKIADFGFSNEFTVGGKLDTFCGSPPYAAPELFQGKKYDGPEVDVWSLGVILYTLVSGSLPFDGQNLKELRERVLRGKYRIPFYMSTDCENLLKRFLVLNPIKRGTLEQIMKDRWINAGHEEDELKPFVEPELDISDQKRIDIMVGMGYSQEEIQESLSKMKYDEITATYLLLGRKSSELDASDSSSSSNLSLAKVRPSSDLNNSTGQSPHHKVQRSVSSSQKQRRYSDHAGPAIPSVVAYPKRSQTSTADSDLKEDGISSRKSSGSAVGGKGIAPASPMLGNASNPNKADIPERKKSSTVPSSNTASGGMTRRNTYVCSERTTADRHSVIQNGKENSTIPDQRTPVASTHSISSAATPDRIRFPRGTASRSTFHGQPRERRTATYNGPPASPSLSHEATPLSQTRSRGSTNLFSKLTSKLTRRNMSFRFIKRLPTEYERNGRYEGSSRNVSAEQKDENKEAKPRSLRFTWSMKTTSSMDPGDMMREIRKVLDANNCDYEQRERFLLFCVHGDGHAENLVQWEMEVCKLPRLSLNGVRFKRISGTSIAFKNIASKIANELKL
Sequence of Serine/threonine-protein kinase 10 (Homo sapiens) (O94804 whole entry, looked up): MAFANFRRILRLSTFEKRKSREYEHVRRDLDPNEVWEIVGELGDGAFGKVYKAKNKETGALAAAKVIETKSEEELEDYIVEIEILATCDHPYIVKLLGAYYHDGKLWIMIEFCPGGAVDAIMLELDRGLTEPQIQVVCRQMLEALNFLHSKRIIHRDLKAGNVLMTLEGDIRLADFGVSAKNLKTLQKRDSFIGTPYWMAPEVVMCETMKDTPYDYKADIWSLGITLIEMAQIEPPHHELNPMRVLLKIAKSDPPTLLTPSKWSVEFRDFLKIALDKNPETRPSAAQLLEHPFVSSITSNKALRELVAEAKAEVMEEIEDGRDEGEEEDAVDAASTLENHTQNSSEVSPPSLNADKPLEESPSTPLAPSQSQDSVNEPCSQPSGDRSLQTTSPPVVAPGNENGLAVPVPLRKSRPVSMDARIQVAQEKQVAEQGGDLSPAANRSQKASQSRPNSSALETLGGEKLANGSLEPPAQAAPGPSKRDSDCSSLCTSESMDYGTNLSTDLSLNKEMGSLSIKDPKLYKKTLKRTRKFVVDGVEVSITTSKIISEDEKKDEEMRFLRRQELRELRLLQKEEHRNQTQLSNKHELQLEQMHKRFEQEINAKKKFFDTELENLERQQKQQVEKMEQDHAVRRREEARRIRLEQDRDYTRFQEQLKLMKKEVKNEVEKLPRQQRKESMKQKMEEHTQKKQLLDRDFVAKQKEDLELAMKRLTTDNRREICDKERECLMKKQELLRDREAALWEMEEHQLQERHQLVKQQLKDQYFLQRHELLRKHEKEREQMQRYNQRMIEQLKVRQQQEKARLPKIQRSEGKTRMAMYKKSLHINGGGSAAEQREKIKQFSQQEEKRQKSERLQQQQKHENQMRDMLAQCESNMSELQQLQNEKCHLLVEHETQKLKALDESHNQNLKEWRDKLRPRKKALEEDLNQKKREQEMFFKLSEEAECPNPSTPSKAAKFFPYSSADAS
Sequence of Microtubule-associated serine/threonine-protein kinase 3 (Homo sapiens) (O60307 whole entry): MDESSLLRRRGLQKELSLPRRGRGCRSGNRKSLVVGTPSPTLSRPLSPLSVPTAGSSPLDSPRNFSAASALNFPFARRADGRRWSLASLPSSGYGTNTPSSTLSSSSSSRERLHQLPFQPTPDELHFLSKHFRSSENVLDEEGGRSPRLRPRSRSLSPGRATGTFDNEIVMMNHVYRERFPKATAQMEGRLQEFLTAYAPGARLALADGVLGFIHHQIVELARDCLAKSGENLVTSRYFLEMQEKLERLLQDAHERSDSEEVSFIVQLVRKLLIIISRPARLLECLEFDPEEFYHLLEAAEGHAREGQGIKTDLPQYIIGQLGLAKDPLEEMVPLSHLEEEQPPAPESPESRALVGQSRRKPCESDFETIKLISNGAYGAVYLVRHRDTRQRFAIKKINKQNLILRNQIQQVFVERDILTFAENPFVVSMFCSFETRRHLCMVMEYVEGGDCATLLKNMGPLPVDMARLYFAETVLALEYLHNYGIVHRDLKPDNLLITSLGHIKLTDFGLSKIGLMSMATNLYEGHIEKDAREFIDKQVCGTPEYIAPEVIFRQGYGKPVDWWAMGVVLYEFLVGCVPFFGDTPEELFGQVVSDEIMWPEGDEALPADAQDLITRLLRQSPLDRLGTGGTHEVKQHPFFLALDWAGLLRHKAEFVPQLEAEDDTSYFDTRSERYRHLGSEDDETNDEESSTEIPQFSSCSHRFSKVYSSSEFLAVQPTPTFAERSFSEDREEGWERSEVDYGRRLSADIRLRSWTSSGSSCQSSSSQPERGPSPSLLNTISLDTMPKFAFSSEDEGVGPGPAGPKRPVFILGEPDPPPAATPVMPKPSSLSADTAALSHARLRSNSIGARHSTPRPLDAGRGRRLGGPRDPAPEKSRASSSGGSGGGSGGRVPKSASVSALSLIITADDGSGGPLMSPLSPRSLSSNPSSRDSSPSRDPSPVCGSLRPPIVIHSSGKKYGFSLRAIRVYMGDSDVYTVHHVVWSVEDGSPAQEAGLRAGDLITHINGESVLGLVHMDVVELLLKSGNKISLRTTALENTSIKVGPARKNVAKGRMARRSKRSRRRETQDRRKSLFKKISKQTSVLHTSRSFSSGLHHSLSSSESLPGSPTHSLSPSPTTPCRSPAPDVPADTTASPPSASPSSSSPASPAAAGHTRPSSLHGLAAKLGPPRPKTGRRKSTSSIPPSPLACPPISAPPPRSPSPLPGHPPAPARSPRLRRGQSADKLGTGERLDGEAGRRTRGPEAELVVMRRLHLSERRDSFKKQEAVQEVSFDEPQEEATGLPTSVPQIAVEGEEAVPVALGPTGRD

Compound | inhibition [1] [%] | inhibition [2] [%] | inhibition [3] [%] | inhibition [4] [%] | inhibition [5] [%] | inhibition [6] [%] | inhibition [7] [%] | inhibition [8] [%] | inhibition [9] [%] | inhibition [10] [%]
COc1cc(O)c2c(c1)/C=C/C[C@H](O)[C@H](O)C(=O)/C=C\C[C@H](C)OC2=O | 30.6 | 21.4 | 33.6 | 45.5 | 18.6 | 3.6 | 39.2 | -3.9 | 13.9 | -1.8
C=CC(=O)Nc1ccccc1Nc1nc(Nc2ccc(N3CCN(C)CC3)cc2)ncc1Cl | -2.6 | 40.4 | 76 | 16.3 | 13.7 | -7.2 | 13.2 | -8.6 | 98.3 | -2.7
C=CC(=O)Nc1ccccc1Oc1nc(Nc2cnn(CCOC)c2)ncc1Cl | -7.4 | 11.6 | 0.2 | 14.3 | 12.3 | -8.4 | 30.6 | 3 | 48.3 | 3.8
